Assay outcomes (PubChem)
Lipid droplet: inhibitors of hepatocyte lipid droplet formation, primary screen, imaging, high-throughput imaging, BODIPY stain; hit rate 0.4% among 240,000; AML12 mouse hepatocytes, oleate lipid droplets; inhibition, % at 6.5 µM;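 active = lipid droplet intensity inhibited by at least 50%, with more than 500 cells counted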
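Assay system: AML12 mouse liver cells | Compound dosing: One dose, 6.5 µM compound | Read-out basis: Droplet intensity reduction, % inhibition | Measured by: Fluorescence imaging, 20x objective, two fields per well | Schedule: Overnight treatment with compound plus oleate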
SR-BI DiI inh: inhibitors of SR-BI mediated HDL lipid uptake, primary screen, ldlA[mSR-BI] cells, fluorescence, single point; ldlA[mSR-BI] CHO cells, DiI-HDL uptake fluorescence, 3 h; inhibition, % at 12.5 µM; hit rate 0.96% among 320,000;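 active = mean replicate inhibition of at least 70% and a set share of replicates each scoring 70 or more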
Target sequence (Q61009 whole entry, looked up): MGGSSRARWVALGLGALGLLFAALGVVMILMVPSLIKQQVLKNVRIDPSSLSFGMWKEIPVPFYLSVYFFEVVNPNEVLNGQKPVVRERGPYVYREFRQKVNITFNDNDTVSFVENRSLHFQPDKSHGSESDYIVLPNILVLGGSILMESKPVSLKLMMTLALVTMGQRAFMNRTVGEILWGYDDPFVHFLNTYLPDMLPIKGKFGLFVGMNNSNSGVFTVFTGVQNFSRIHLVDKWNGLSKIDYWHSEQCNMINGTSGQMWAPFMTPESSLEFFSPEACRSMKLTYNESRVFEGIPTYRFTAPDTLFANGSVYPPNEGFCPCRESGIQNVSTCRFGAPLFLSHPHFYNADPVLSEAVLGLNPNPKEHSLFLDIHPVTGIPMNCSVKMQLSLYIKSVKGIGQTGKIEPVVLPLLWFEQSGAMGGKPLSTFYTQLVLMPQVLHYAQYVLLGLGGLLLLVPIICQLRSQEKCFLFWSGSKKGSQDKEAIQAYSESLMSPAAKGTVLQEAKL
TLR9-MyD88 block: inhibitors of TLR9-MyD88 association in cells, primary screen, cell-based, CHO, BLA complementation, fluorescence. CCF4 FRET ratio. inhibition, % at 4.98 µM. hit rate 0.21% among 340,000. AID 504734, 2011;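 active = inhibition above the mean over all tested compounds plus 3 SD, cut at about 21% in these data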
TLR4 MyD88 comp: inhibitors of TLR4-MyD88 association in cells, primary screen, cell-based, HeLa CL3-4, BLA complementation, FRET ratio; Toll-like receptor 4 (Homo sapiens) + Myeloid differentiation primary response protein …; HeLa CL3-4 TLR4/MyD88 BLA complementation; inhibition, % at 8.4 µM; hit rate 0.18% among 200,000; AID 861, 2007; in the data active = inhibition above about 25%
NOD2 RIPK2 PPI: NOD2-RIPK2 binding disruptors in cells, primary screen, fluorescence, CHO cells, BLA complementation | Receptor-interacting serine/threonine-protein kinase 2 (Homo sapiens), O43353 | CCF4 ratio | inhibition, % at 4.98 µM | hit rate 0.38% among 360,000 | AID 624267, 2012; in the data active = inhibition above about 21%
SR-BI DiI-HDL act: activators of SR-BI mediated DiI-HDL uptake, primary screen, ldlA[mSR-BI] CHO cells, DiI fluorescence. AID 504775, 2011. activation, % at 12.5 µM. hit rate 0.096% among 320,000. 3 h; 100 = double the neutral-control signal;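 active = mean replicate activation of at least 60% and every replicate at or above 60%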
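Test system: SR-BI-overexpressing, LDLR-lacking CHO cells. Measured by: DiI fluorescence, bottom read. Medium: Ham's F12 with 0.5% BSA, HEPES 25 mM, pH 7.4. Timing: 3 h uptake period with compound, 37 °C.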
Large screens that a line does not name were inactive. An excerpt weighted towards active compounds, which were near 1.6% of everything screened.

CC(C)OCCCN1C(=O)c2[nH]nc(-c3ccccc3O)c2C1c1cccc(Cl)c1 (stereo unspecified)	SR-BI DiI inh 72.2
CC(=O)Nc1ccc(N2C(=O)CC(Sc3nc(C)cc(C)n3)C2=O)cc1 (stereo unspecified)	none (no result: Lipid droplet, TLR4 MyD88 comp)
CCC(C)C(NC(N)=O)C(=O)Nc1ccc(OCc2ccccc2)cc1 (stereo unspecified)	none (no result: TLR4 MyD88 comp)
COc1ccc(CCNC(=O)C2CCCN(c3nc4ccccc4s3)C2)cc1OC (stereo unspecified)	SR-BI DiI inh 79 (no result: TLR4 MyD88 comp)
C/C(=N\N1C(=O)c2ccccc2NC1c1ccco1)c1ccccc1O (stereo unspecified)	SR-BI DiI-HDL act 86
COc1cc(NC(=S)NCCc2ccc(S(N)(=O)=O)cc2)c(OC)cc1Cl	none
COc1cc(/C=C(/C#N)c2ccccc2)ccc1Oc1ccc([N+](=O)[O-])cn1	none
Cc1c(NC(=O)Nc2ccc(Cl)c(Cl)c2)sc(=S)n1C	SR-BI DiI inh 90 (no result: Lipid droplet)
O=C(Nc1ccc(N2CCCC2)cc1)c1cccc(Cl)c1Cl	SR-BI DiI inh 78.8 (no result: TLR4 MyD88 comp)
Cc1cccc(NC(=O)c2cc(-c3cc(C)cc(C)c3O)n[nH]2)c1	SR-BI DiI inh 72 (no result: TLR4 MyD88 comp)
CSC(=Nc1ccccc1)N=C(SCc1ccccc1)N(C)C	SR-BI DiI inh 86 (no result: Lipid droplet, TLR4 MyD88 comp)
CC(C)N=c1cc2n(-c3ccc(Cl)cc3)c3ccccc3nc-2cc1Nc1ccc(Cl)cc1	SR-BI DiI inh 83.1 (no result: Lipid droplet, TLR4 MyD88 comp)
Cc1occc1C(=O)N/N=C/c1c(O)ccc2ccccc12	SR-BI DiI inh 114.0 (no result: TLR4 MyD88 comp)
FC(F)Oc1ccc(/C=N/c2c(-c3ccc(OC(F)F)cc3)nc3n2CCS3)cc1	SR-BI DiI inh 74
O=C(CCN1CCN(S(=O)(=O)c2cccc([N+](=O)[O-])c2)CC1)Nc1ccccc1F	none (no result: TLR4 MyD88 comp)
O=c1cc(CN2CCOCC2)c2c(ccc3ccccc32)o1	none (no result: Lipid droplet)
CC(=O)c1c(C)[nH]c(C(=O)N2c3ccccc3CC2C)c1C (stereo unspecified)	SR-BI DiI inh 72.5 (no result: Lipid droplet)
Cc1noc(C)c1COC(=O)c1cccnc1Cl	none
COc1ccc(N2CCN(C(=O)Cn3nnc(-c4ccccc4N)n3)CC2)cc1	SR-BI DiI inh 82.6
O=C(N/N=C/c1c(O)ccc2ccccc12)c1ccc(Br)o1	SR-BI DiI inh 124.3 (no result: TLR4 MyD88 comp)
O=C(c1ccc(-c2ccccc2)cc1)N1CCC2CC1c1cc(-c3ccc4c(c3)OCO4)ccc12 (stereo unspecified)	none (no result: Lipid droplet, SR-BI DiI inh, TLR9-MyD88 block, TLR4 MyD88 comp, SR-BI DiI-HDL act)
COc1ccc(OC)c(NC(=O)c2cc(-c3cc(C)cc(C)c3O)n[nH]2)c1	SR-BI DiI inh 77 (no result: Lipid droplet, TLR4 MyD88 comp)
O=C(Cc1ccccc1)N/N=C/c1ccc(-c2ccc([N+](=O)[O-])cc2)o1	none
Cc1sc2nc(CN3CCCCC3)nc(Cl)c2c1C	none
COc1ccc(S(=O)(=O)NC(=O)C2(C)CCN2C(=O)Cc2cc(F)ccc2F)cc1 (stereo unspecified)	none (no result: Lipid droplet, SR-BI DiI inh, TLR9-MyD88 block, TLR4 MyD88 comp, SR-BI DiI-HDL act)
Cc1ccc(-c2nnc(Oc3ccc(NC(=O)c4ccccc4)cc3)c3ccccc23)cc1	SR-BI DiI-HDL act 169
O=C(N/N=C/c1cccnc1)c1cccc(NC(=O)c2cccc(Br)c2)c1	none (no result: TLR4 MyD88 comp)
COc1ccccc1/C=C/C(=C1/C(=O)N(c2ccccc2)N=C1C)c1ccc(C)cc1	Lipid droplet 53
C=CCC(CC(O)COCCC)C(=O)NNC(=S)Nc1ccccc1 (stereo unspecified)	none (no result: TLR4 MyD88 comp)
COc1ccc(/C=N/NC(=O)c2cccc([N+](=O)[O-])c2)c2ccccc12	SR-BI DiI inh 75.3 (no result: TLR4 MyD88 comp)
Cc1nc2ccccc2nc1OCc1ccccc1	none (no result: SR-BI DiI inh, SR-BI DiI-HDL act)
Clc1ccc(-c2csc(NNC3=NCCCCC3)n2)cc1	none (no result: Lipid droplet)
CCC1=NN(C(=O)c2ccc(C)cc2)C(O)(c2ccc(Br)cc2)C1 (stereo unspecified)	SR-BI DiI-HDL act 103.1
